D1 mod: allosteric modulators of human D1 dopamine receptor. P21728. HEK293 D1, CRE-luciferase, dopamine EC30 potentiation; actives deviate in either direction. B-score at 10 µM. 58,000 tested, 5.9% active. AID 641;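 active means luminescence count or its row- and column-corrected plate score outside the 99.7% band of the plate's sample wells, on either side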
RORa activator: activates the human nuclear receptor RORA | P35398 | CHO-K1 Gal4-RORA LBD luciferase reporter, luminescence; percent increase over mock-subtracted basal signal | activation, % at 10 µM | 65,000 tested, 1.5% active;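 active means activation above the mean of all tested compounds plus 3 SD, cut at about 49% in these data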;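 further: 0% = DMSO-treated RORA cells and 100% = added signal equal to DMSO minus mock-transfected cells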
HEK293 NFkB inh: inhibitors of the PMA/ionomycin-induced NF-kB reporter in HEK293 cells; HEK-293 NF-kB luciferase reporter, luminescence; inhibition, % at 3 µM; 62,000 tested, 0.21% active; AID 465;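 active means inhibition above the mean of all tested compounds plus 3 SD, cut at about 40% in these data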;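 further: 0% = stimulated DMSO wells and 100% = 10 µM reference inhibitor 5653914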
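Material: HEK-293 cells with stable firefly luciferase reporter driven by four HIV NF-kB elements / Also added: PMA plus ionomycin mix as NF-kB-activating stimulus / Compound dosing: 3 µM once, 0.30% DMSO / Times: 1 h pretreatment, 16 h stimulation, 37 °C / Signal: luminescence / Evaluation: per-plate % inhibition versus controls / Benchmarks: DMSO and 10 µM reference inhibitor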
SF-1 act: activates the human nuclear receptor SF-1; Q13285; CHO-K1 Gal4-SF-1 LBD luciferase reporter; % increase over DMSO SF-1-specific signal; activation, % at 10 µM; 65,000 tested, 1.9% active; AID 522;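 active means activation above the mean activation of all tested compounds plus 3 SD, cut at about 50% in these data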
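Assay system: CHO-K1 cells co-transfected with Gal4 DBD–human SF-1 LBD, 5xGal4 luciferase reporter; doses: 10 µM only; incubation: 20 h compound exposure at 37 °C after 1 h cell settling; signal: luciferase light emission; evaluation: percent activation versus DMSO; repeats: one test per compound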
JNK3 blocker: JNK3 (human) kinase inhibition. purified JNK3 kinase activity, HTS. inhibition, % at 8 µM. 60,000 tested, 0.61% active; in the data active means inhibition above about 17%;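 further: 0% = DMSO and 100% = reference inhibitor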
Target sequence (P53779 whole entry, looked up): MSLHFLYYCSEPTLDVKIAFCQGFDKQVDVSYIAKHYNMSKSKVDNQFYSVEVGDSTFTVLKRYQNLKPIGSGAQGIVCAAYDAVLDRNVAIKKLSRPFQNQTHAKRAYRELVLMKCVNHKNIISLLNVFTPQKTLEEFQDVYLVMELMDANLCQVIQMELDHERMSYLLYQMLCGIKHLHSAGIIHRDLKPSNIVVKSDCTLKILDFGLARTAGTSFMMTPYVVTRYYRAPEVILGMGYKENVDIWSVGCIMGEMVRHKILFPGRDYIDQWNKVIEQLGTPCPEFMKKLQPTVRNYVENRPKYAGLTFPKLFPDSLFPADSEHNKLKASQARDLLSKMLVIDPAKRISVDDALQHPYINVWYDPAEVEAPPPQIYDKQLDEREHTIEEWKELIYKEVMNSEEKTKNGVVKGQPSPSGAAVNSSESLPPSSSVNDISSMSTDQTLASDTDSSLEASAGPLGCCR
Numbers without * were called inactive; nt = no result given. Only some compounds are listed: those with a hit (about 7.9% of all), similar ones and a draw of the others.

SMILES	D1 mod	RORa activator	HEK293 NFkB inh	SF-1 act	JNK3 blocker
CC1CCN(Cc2nc(-c3ccccc3)no2)CC1	0.25	19.1	-18.9	51.2*	4.1
CCOc1ccc2nc(SCC(=O)NCc3ccco3)sc2c1	-0.0683	-20.5	1.0	2.9	6.4
Cc1ccc(S(=O)(=O)Nn2c(C)ccc2C)cc1	-0.582	5.6	19.9	13.3	4.0
O=C(NCCc1ccc(Cl)cc1)c1cnc2n(c1=O)CCS2	nt	34.8	-12.7	33.9	1.0
Nc1ccc(Cl)cc1/C(=N/O)c1ccccc1	nt	-1.7	nt	4.4	-5.9
Cc1nc2ccc(NC(=O)N3CCCCC3)cc2s1	-1.81	30.2	-1.1	53.7*	1.2
COc1ccc(N2CCN(c3ncnc4c3cnn4-c3ccc(C)cc3C)CC2)cc1	-0.759	-10.8	24.1	-36.9	-4.7
CCOC(=O)c1nn(-c2ccc(OC)cc2)c(=O)c2c(NC(=O)c3ccco3)scc12	-1.1	6.7	18.4	-21.1	3.6
CCn1c(=N)n(CC(=O)c2ccco2)c2ccccc21	-1.03	7.0	-2.7	-9.5	-2.8
COc1cc(C(=O)Nc2nncs2)cc(OC)c1OC	0.797	0.1	8.4	-2.5	-0.2
Nc1c(C(=O)NCc2ccco2)nnn1-c1ccccc1	0.691	8.6	1.1	55.3*	2.6
COc1ccc(Nc2ccc3c(c2)=NC2(CCCCC2)[N+]=3[O-])cc1	-2.72*	nt	nt	nt	nt
COc1cc(OC)cc(C(=O)Nc2ccc(-n3cnnn3)c(C)c2)c1	nt	50.1*	0.0	54.1*	-5.3
N#Cc1c(N)nc2c(c1-c1ccco1)CCCCC2	0.118	-9.0	26.7	-25.0	31.6*
N=C1C(c2ccc(Br)cc2)=C(O)C2CCc3ccccc3N12 (stereo not given)	-0.359	13.0	4.5	1.7	-10.9
CC(=O)c1c[nH]c2ccc(C)cc2c1=O	-0.102	-0.1	5.9	-9.5	nt
O=C(COc1ccccc1)Nc1cccc(-c2nnc(-c3ccccc3)o2)c1	-1.25	-5.4	-7.8	46.5	-5.5
Cc1nc2cccc(C(=O)NCc3ccccc3)c2o1	nt	-15.3	6.8	-4.5	22.8*
Cc1ccc(NC(=O)Nc2cccs2)cc1	nt	53.7*	-11.8	21.3	nt
CC(=O)c1cc2c(=O)c3cc(C)ccc3oc2nc1C	-0.414	57.6*	-15.6	38.3	8.2
O=C(NC1CCCCCCC1)c1ccc2c(c1)OCO2	-3.52*	-13.7	-9.4	12.8	-7.1
CC(C)CC(c1nnnn1Cc1ccccc1)N1CCN(C(=O)c2ccco2)CC1 (stereo not given)	-0.912	-11.8	8.4	-1.2	3.1
CCOC(=O)C1CCN(S(=O)(=O)c2ccc(-c3nc4ccccc4s3)s2)CC1	-0.026	10.4	-8.2	67.9*	-1.1
CCN(CC)c1cccc(OC2=NS(=O)(=O)c3ccccc32)c1	-0.102	-17.5	1.1	-11.5	-9.4
Cc1ccccc1-n1nc2c(c1NC(=O)c1c(-c3ccccc3Cl)noc1C)CSC2	-0.965	-7.9	8.2	9.0	-0.1
SMILES	D1 mod	RORa activator	HEK293 NFkB inh	SF-1 act	JNK3 blocker
O=C(Cc1cccs1)Nc1ccccc1C(=O)O	-1.2	24.2	2.2	7.0	-0.6
CCCCOc1ccc(OCCNS(=O)(=O)N(C)C)cc1	-0.416	2.1	18.0	10.4	0.2
COc1ccc(NC2CC(=O)N(c3ccccc3)C2=O)cc1 (stereo not given)	0.1	31.6	-7.6	56.9*	-8.0
O=c1[nH]c2ccccc2nc1-c1cccs1	2.28	9.0	11.5	54.2*	12.5
Cn1cccc1Cc1nnc(SCC(=O)Nc2ccc(Cl)cc2)n1-c1ccc(F)cc1	-0.636	-16.8	0.9	-1.1	5.3
CCOC(=O)c1cnc(-n2nc(C)cc2C)nc1NCc1ccccc1	3.11	14.3	8.8	-42.1	1.5
Cc1ccccc1NC1C=CS(=O)(=O)C1 (stereo not given)	0.134	-3.8	22.5	11.0	-2.1
COc1cccc(OC)c1C(=O)N1CCOCC1	-0.213	-12.8	10.9	-0.6	-4.8
O=C(O)c1cccc(COc2ccc(CO)cc2Cl)c1	-7.1*	-93.8	94.0*	-94.4	-3.2
NC(=O)CC(O)c1cccc(Cl)c1 (stereo not given)	-0.0342	11.5	10.6	-7.1	-0.6
COc1cccc(C2CC(c3ccccc3)Nc3nc(N)nn32)c1 (stereo not given)	5.32*	-0.4	-2.6	6.6	2.1
Cc1ccc(OCC(=O)N2CCCCC2)c(Br)c1	0.255	53.8*	3.8	56.8*	-2.2
Cc1nnc(SC(=O)N2c3ccccc3Sc3ccccc32)s1	-3.26*	-71.3	27.6	-65.1	-7.2
COc1cccc(/C=N/n2c(SC)nnc2-c2ccccc2)c1O	-2.27	5.2	6.9	26.9	7.0
O=C(Nc1ccccc1)c1cnc[nH]1	-0.0181	28.4	-2.2	56.8*	0.8
COc1ccc(C(=O)Nc2ccc3c(c2)nc2n3CCSC2)cc1	0.0689	25.9	2.4	56.6*	-7.3
O=[n+]1c2c(n([O-])c3c1CCCC3)CCCCC2	0.107	8.5	23.1	13.6	-5.6
N=C1C(c2nc3ccccc3s2)=C(O)CN1Cc1ccco1	-0.602	36.2	-22.9	51.5*	8.8
O=C(Nc1ccc2c(c1)OCO2)c1cccs1	0.54	25.8	-10.2	60.7*	2.7
Cc1cc(NC(=O)c2oc3ccccc3c2C)ccc1-n1cnnn1	-0.922	86.0*	-5.5	8.6	4.7
CSc1ccc2[nH]c(=O)cc(C)c2c1	-0.0543	-18.7	10.6	5.8	4.5
CN(CCNC(=O)c1ccc(N2CCCC2=O)cc1)CCc1ccccc1	nt	-0.6	10.2	-5.7	nt
Cc1cc(NC(=O)c2ccc3c(c2)OCO3)no1	-2.14	30.4	-27.7	60.4*	7.2
Cc1c(C(=O)Nn2cnnc2)oc2ccccc12	0.576	2.9	6.9	-4.8	-2.1
COc1ccc2nc(NC(=O)c3ccc4ncsc4c3)sc2c1	0.00632	54.1*	-21.1	61.0*	0.9

Screening results from PubChem.
